Source: ChEMBL document CHEMBL1667760, “Synthesis and biological evaluation of 3,5-diaryl isoxazoline/isoxazole linked 2,3-dihydroquinazolinone hybrids as anticancer agents” (2011)
Structures can show the parent of a compound that is named as a salt. The source made the active and inactive calls. The rule behind the calls is not given here.

Experiments:
[1] = tested on: A2780; assay: Cytotoxicity against human A2780 cells after 48 hrs by sulforhodamine B assay; format: functional; conditions: A2780, 48 h
How it was run: (§1)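 Cells were grown in RPMI 1640 with 10% FBS and 2 mM L-glutamine, plated at densities set by doubling time, and pre-incubated 24 h at 37 °C, 5% CO2. Drugs were tested at 0.1, 1, 10 and 100 µM in triplicate wells for 48 h continuous exposure. Cells were fixed with 10% TCA (final) and stained with 0.4% SRB. A540 was read against a 690 nm reference, and percent growth was calculated relative to control. Experiments were repeated three times.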

[2] = tested on: PC-3; assay: Cytotoxicity against human PC3 cells after 48 hrs by sulforhodamine B assay; format: functional; conditions: PC-3, 48 h, read-out: GI50; how it was run: as §1
[3] = tested on: A549; assay: Cytotoxicity against human A549 cells after 48 hrs by sulforhodamine B assay; format: functional; conditions: A549, 48 h, read-out: GI50; how it was run: as §1
[4] = tested on: KB; assay: Cytotoxicity against human KB cells after 48 hrs by sulforhodamine B assay; format: functional; how it was run: as §1
[5] = tested on: OVCAR-8; assay: Cytotoxicity against human OVCAR8 cells after 48 hrs by sulforhodamine B assay; format: functional; conditions: OVCAR-8, 48 h, read-out: GI50
How it was run: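 Run by the NCI 60-cell-line screen. A one-dose pre-test was done first, followed by the main test over a 5-log dose range (10^-4 to 10^-8 M). Results are reported as log molar GI50 (50% net growth inhibition), TGI (total growth inhibition) and LC50 (50% net cell death), with mean-graph midpoints across all lines.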

[6] = target: Tubulin (Homo sapiens) (UniProt P68371+Q9H4B7+P0DPH7+P68366+Q13509+Q71U36+P04350+Q3ZCM7+P07437+P68363+Q9BQE3+Q6PEY2+Q13885+Q9BVA1+Q9BUF5); conditions: MCF7, 2.5 uM
[7] = tested on: MCF7; assay: Induction of apoptosis in human MCF7 cells assessed as nuclear fragmentation at 2.5 uM after 48 hrs by DAPI staining; format: functional, cell-based
How it was run: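 MCF-7 cells grown on glass coverslips and incubated 48 h with or without compound. Fixed in 3% paraformaldehyde/0.02% glutaraldehyde in PBS, stained with DAPI, and nuclear morphology examined by fluorescence microscopy.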

[8] = tested on: MCF7; assay: Cell cycle arrest in human MCF7 cells assessed as accumulation at G1 phase at 5 uM after 24 hrs using propidium iodide staining by flow cytometry relative to control; format: functional
How it was run: (§2)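 MCF-7 cells were seeded at 5×10^5 per 60 mm dish and grown 24 h. They were then exposed to 5 uM compound for a further 24 h, with untreated control cells alongside. Cells were trypsinised, fixed in ice-cold 70% ethanol (4 °C, 30 min), treated with 1 mg/ml RNase A (37 °C, 30 min) and stained with propidium iodide/citrate/Triton solution. DNA content was read by flow cytometry on 20,000 events.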

[9] = tested on: MCF7; assay: Cell cycle arrest in human MCF7 cells assessed as accumulation at G0 phase at 5 uM after 24 hrs using propidium iodide staining by flow cytometry relative to control; format: functional; how it was run: as §2
[10] = tested on: MCF7; assay: Cell cycle arrest in human MCF7 cells assessed as accumulation at S phase at 5 uM after 24 hrs using propidium iodide staining by flow cytometry relative to control; format: functional; how it was run: as §2
[11] = tested on: MCF7; assay: Cell cycle arrest in human MCF7 cells assessed as accumulation at G2/M phase at 5 uM after 24 hrs using propidium iodide staining by flow cytometry relative to control; format: functional; how it was run: as §2
[12] = tested on: MCF7; assay: Reduction of cyclin A expression in human MCF7 cells at 5 uM after 24 hrs by Western blotting; format: functional, cell-based
How it was run: (§3)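 MCF-7 cells, kept in DMEM with 10% fetal calf serum at 37 °C under 5% CO2, treated 24 h. Lysis in ice-cold RIPA with protease inhibitors; Bradford quantitation; 30 µg protein per lane on 12% SDS-PAGE, then PVDF. Primary antibodies (1:500) at 4 °C overnight; HRP secondary (1:2000); chemiluminescence detection; β-actin loading control.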

[13] = tested on: MCF7; assay: Induction of apoptosis in human MCF7 cells assessed as increase of cleaved PARP level at 5 uM after 24 hrs by Western blotting; format: functional, cell-based; how it was run: as §3

inhibition [6] | SMILES | GI50 [1] | GI50 [2] | GI50 [3] | GI50 [4] | GI50 [5] | Activity [7] | Activity [8] | Activity [9] | Activity [10] | Activity [11] | Activity [12] | Activity [13]
 | COc1ccc(C2NC(=O)c3ccccc3N2)cc1OCCCCOc1c(OC)cc(-c2cc(-c3cc(OC)c(OC)c(OC)c3)no2)cc1OC (stereo unspecified) | 2000 nM | 2000 nM | 180 nM | 26000 nM | 25000 nM |  |  |  |  |  |  | 
Active | COC(=O)Nc1nc2cc(C(=O)c3cccs3)ccc2[nH]1 |  |  |  |  |  | Active |  |  |  |  |  | 
 | COc1cc(C2NC(=O)c3ccccc3N2)ccc1OCCCCCBr (stereo unspecified) |  |  |  |  |  |  | 69% | 1.61% | 12.75% | 16.64% |  | 
 | COc1cc(C2NC(=O)c3ccccc3N2)ccc1OCCCCOc1cc(C2CC(c3cc(OC)c(OC)c(OC)c3)=NO2)ccc1OC (stereo unspecified) | 22000 nM | 2800 nM | 150 nM | 30000 nM | 180 nM |  |  |  |  |  |  | 
 | COc1cc(C2=NOC(c3cc(OC)c(OC)c(OC)c3)C2)cc(OC)c1O (stereo unspecified) |  |  |  |  |  |  | 44.54% | 0.5% | 20.6% | 34.36% |  | 
 | COc1ccc(/C=C\c2cc(OC)c(OC)c(OC)c2)cc1O [COMBRETASTATIN A4] |  |  |  |  |  |  | 16.05% | 2.53% | 15.92% | 65.5% | Active | Active
 | COc1cccc2c1C(=O)c1c(O)c3c(c(O)c1C2=O)C[C@@](O)(C(=O)CO)C[C@@H]3O[C@H]1C[C@H](N)[C@H](O)[C@H](C)O1 [DOXORUBICIN HYDROCHLORIDE] | 180 nM | 160 nM | 130 nM | 190 nM | 150 nM |  |  |  |  |  |  | 
 | COc1cc(C2NC(=O)c3ccccc3N2)ccc1OCCCCCOc1cc(C2CC(c3cc(OC)c(OC)c(OC)c3)=NO2)ccc1OC (stereo unspecified) | > 100000 nM | 2400 nM | 160 nM | 27000 nM | 140 nM |  |  |  |  |  |  | 
 | COc1cc(C2NC(=O)c3ccccc3N2)ccc1OCCCOc1cc(C2CC(c3cc(OC)c(OC)c(OC)c3)=NO2)ccc1OC (stereo unspecified) | 26000 nM | 2500 nM | 170 nM | 28000 nM | 170 nM |  |  |  |  |  |  | 
 | COc1cc(C2NC(=O)c3ccccc3N2)ccc1OCCCOc1c(OC)cc(C2=NOC(c3cc(OC)c(OC)c(OC)c3)C2)cc1OC (stereo unspecified) | > 100000 nM | 520 nM | 20000 nM | 22000 nM | 280 nM |  |  |  |  |  |  | 
 | COc1cc(C2NC(=O)c3ccccc3N2)ccc1OCCCCOc1c(OC)cc(C2=NOC(c3cc(OC)c(OC)c(OC)c3)C2)cc1OC (stereo unspecified) | > 100000 nM | 460 nM | 14000 nM | 21000 nM | 300 nM |  |  |  |  |  |  | 
 | COc1ccc(-c2cc(-c3cc(OC)c(OC)c(OC)c3)on2)cc1OCCCCOc1cc(C2NC(=O)c3ccccc3N2)ccc1OC (stereo unspecified) | > 100000 nM | 2100 nM | > 100000 nM | > 100000 nM | 150 nM |  |  |  |  |  |  | 
